Data set [1] in a line: Inhibition of Mycobacterium tuberculosis Zinc metalloprotease-1 using angiotensin 2 as substrate preincubated for 3 mins and measured after 20 mins by MALDI-TOF MS analysis. In outline: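 Zmp1 digestion of human angiotensin II in NH4HCO3 at 37 °C: 3 min preincubation with inhibitor, then 20 min reaction with recombinant Mtb Zmp1, monitored by MALDI-TOF MS. IC50 derived from slope ratios, inhibited versus control, at three inhibitor concentrations within 20–80 µM.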

Data set [2] in a line: Cytotoxicity against mouse RAW264.7 cells assessed as reduction in cell viability after 24 hrs by neutral red dye based assay. The essentials:
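Neutral red uptake assay on RAW264.7 murine macrophages in DMEM + 10% heat-inactivated FCS, 40.000 cells/well, seeded the day before. Two-fold serial dilutions from 128 µM final. Exposure 24 h at 37 °C, 5% CO2; then neutral red for 3 h, extraction with 1:1 ethanol/acetic acid. OD read at 530 nm (reference 620 nm).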

In data set [3] the test system is Mycobacterium tuberculosis. As to the kind of experiment: Antimycobacterial activity against Mycobacterium tuberculosis H37Ra infected in mouse RAW264.7 cells assessed as inhibition of intracellular bacterial growth at 10 uM after 24 hrs by luciferase reporter gene based assay relative to control. It is filed as functional. The settings on record: RAW264.7, 24 h, read-out: INH. The essentials:
(§1)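 Murine RAW264.7 macrophages (DMEM + 10% heat-inactivated FCS, 37 °C, 5% CO2; 40.000 cells/well) infected 2 h at 37 °C with luciferase-reporter Mtb H37Ra (pSMT1) at MOI 10. Extracellular bacteria were killed with 100 µg/ml gentamicin for 1 h. Compounds were given at 10 and 100 µM final; isoniazid reference 0.1 µM. After 24 h, cells were lysed in 1% Triton X-100 and read by luminescence after n-decanal addition. Inhibition % was calculated versus untreated control; mean of triplicates.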

The test system of data set [4] is Mycobacterium tuberculosis. In words: Inhibition of Mycobacterium tuberculosis Zinc metalloprotease-1 at 40 uM using angiotensin 2 as substrate preincubated for 3 mins and measured after 20 mins by MALDI-TOF MS analysis relative to control. The essentials: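 Human angiotensin II substrate in NH4HCO3 was preincubated 3 min at 37 °C with inhibitor in acetone (acetone alone for control). Recombinant Mtb Zmp1 was added and the reaction ran 20 min at 37 °C. Cleavage was followed by MALDI-TOF MS (reflectron positive mode). Inhibition rate at 40 µM was taken as the inverted ratio of time-course slopes, inhibited versus control. Phosphoramidon reference at 40 µM final.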

In data set [5] the test system is Mycobacterium tuberculosis. In words: Antimycobacterial activity against Mycobacterium tuberculosis H37Ra infected in mouse RAW264.7 cells assessed as inhibition of intracellular bacterial growth at 100 uM after 24 hrs by luciferase reporter gene based assay. It is filed as functional, organism-based. The essentials:
as §1

Data set [6] can be described thus: Selectivity index, ratio of CC50 for mouse RAW264.7 cells to MIC90 for antimycobacterial activity against Mycobacterium tuberculosis H37Rv. It is filed as toxicity. To be noted: read-out: Selectivity Index.
The subject of data set [7] is Mycobacterium tuberculosis. In words: Antimycobacterial activity against Mycobacterium tuberculosis H37Ra infected in mouse RAW264.7 cells assessed as inhibition of intracellular bacterial growth at 10 uM after 24 hrs by luciferase reporter gene based assay. It is filed as functional, organism-based. The essentials: as §1
For data set [8], the system named is Mycobacterium tuberculosis. As to the kind of experiment: Antimycobacterial activity against Mycobacterium tuberculosis H37Ra infected in mouse RAW264.7 cells assessed as inhibition of intracellular bacterial growth at 100 uM after 24 hrs by luciferase reporter gene based assay relative to control. It is filed as functional. The settings on record: RAW264.7, 24 h. In outline:
as §1

Calls of active or inactive are those of the source. The calls are words filed in the database; no cut-off is given here.

The record followed here is ChEMBL document CHEMBL4373742, “Novel thiazolidinedione-hydroxamates as inhibitors of Mycobacterium tuberculosis virulence factor Zmp1” (Eur J Med Chem, 2020).

Take `CC(C(=O)NOCc1ccccc1)N1C(=O)S/C(=C\c2ccc(C(F)(F)F)cc2)C1=O` (centres undefined): in data set [1], the IC50 is 20 to 160 µM. The CC50 at 24 h in data set [2] was over 128 µM. Moreover, the percent inhibition of intracellular bacterial growth at 10 µM in data set [3] was found to be 19.4%. In data set [4], this compound returned an inhibition of 16.3%.

Compound `C=CCONC(=O)CN1C(=O)S/C(=C\c2ccc(F)cc2)C1=O` showed a concentration for half-maximal inhibition (IC50) in data set [1] of 20 to 160 µM. The CC50 at 24 h in data set [2] is over 128 µM. This compound also gave an inhibition in data set [4] of 69.8%.

On to `O=C(CN1C(=O)S/C(=C\c2ccc(F)cc2)C1=O)NOCc1ccccc1`, for which the IC50 in data set [1] is 20 to 160 µM. In addition, the cytotoxic concentration (CC50) at 24 h in data set [2] was over 128 µM. Moreover, the percent inhibition of intracellular bacterial growth at 10 µM in data set [3] is 20.6%. This compound registered an inhibition in data set [4] of 78.3%.

`CC(C)C[C@H](NP(=O)(O)O[C@@H]1O[C@@H](C)[C@H](O)[C@@H](O)[C@H]1O)C(=O)N[C@@H](Cc1c[nH]c2ccccc12)C(=O)O` [PHOSPHORAMIDON] displayed a 50% inhibitory concentration (IC50) in data set [1] of 20 to 160 µM. In addition, the inhibition in data set [4] was found to be 78%.

`CC/C(=C(\c1ccccc1)c1ccc(OCCN(C)C)cc1)c1ccccc1` [TAMOXIFEN]: the CC50 at 24 h in data set [2] came out at 11.1 µM.

In turn, `O=C(CN1C(=O)CSC1=O)NOCc1ccccc1` had an IC50 in data set [1] of 20 to 160 µM. The CC50 at 24 h in data set [2] was over 128 µM. Besides, the inhibition in data set [4] amounted to 31.9%.

As to `C=CCONC(=O)C(C)N1C(=O)S/C(=C\c2ccccc2)C1=O` (centres undefined), the IC50 in data set [1] lay in the range of 20 to 160 µM. Besides, the CC50 at 24 h in data set [2] was over 128 µM. Besides, the inhibition in data set [4] worked out at 13%.

Compound `C=CCONC(=O)C(C)N1C(=O)S/C(=C\CCCC)C1=O` (centres undefined) came in with an IC50 in data set [1] of 20 to 160 µM. Moreover, the CC50 at 24 h in data set [2] was over 128 µM. For the same compound, the inhibition in data set [4] came to 34.7%.

`O=C(CN1C(=O)S/C(=C\c2ccccc2)C1=O)NOCc1ccccc1` returned a half-inhibitory concentration (IC50) in data set [1] of 20 to 160 µM. The CC50 at 24 h in data set [2] was over 128 µM. The percent inhibition of intracellular bacterial growth at 10 µM in data set [3] is 38.3%. Moreover, in data set [4], the inhibition was found to be 59.5%.

Regarding `C=CCONC(=O)CN1C(=O)S/C(=C\c2ccccc2)C1=O`, the concentration for half-maximal inhibition (IC50) in data set [1] is 20 to 160 µM. Moreover, in data set [2], the CC50 at 24 h was over 128 µM. The compound also showed an inhibition in data set [4] of 59%.

For the compound `CC(C(=O)NOCc1ccccc1)N1C(=O)CSC1=O` (centres undefined), the concentration for half-maximal inhibition (IC50) in data set [1] is 20 to 160 µM. Also, the CC50 at 24 h in data set [2] is over 128 µM. For the same compound, in data set [4], the inhibition was 78.1%.

`C=CCONC(=O)CN1C(=O)CSC1=O` returned a half-inhibitory concentration (IC50) in data set [1] of 20 to 160 µM. In addition, the CC50 at 24 h in data set [2] is over 128 µM. For the same compound, the percent inhibition of intracellular bacterial growth at 10 µM in data set [3] stood at 30.2%. In addition, in data set [4], the inhibition turned out to be 92.2%.

Consider `C=CCONC(=O)C(C)N1C(=O)S/C(=C\c2ccc(F)cc2)C1=O` (centres undefined), for which the 50% inhibitory concentration (IC50) in data set [1] lay within 20 to 160 µM. Moreover, the CC50 at 24 h in data set [2] was over 128 µM. This compound showed an inhibition in data set [4] of 95.5%.

As to `C=CCONC(=O)C(C)N1C(=O)CSC1=O` (centres undefined), the half-inhibitory concentration (IC50) in data set [1] was in the range of 20 to 160 µM. Further, the CC50 at 24 h in data set [2] is over 128 µM. Moreover, the percent inhibition of intracellular bacterial growth at 10 µM in data set [3] was 21.6%. This compound had an inhibition in data set [4] of 57.9%.

In the case of `C=CCONC(=O)CN1C(=O)S/C(=C\CCCC)C1=O`, the concentration for half-maximal inhibition (IC50) in data set [1] worked out at 18 µM. Moreover, the CC50 at 24 h in data set [2] was over 128 µM. For the same compound, the inhibition result in data set [5] was “Active”. The selectivity ratio in data set [6] is over 2.1. The compound further yielded an inhibition in data set [4] of 89.9%.

`CCCC/C=C1\SC(=O)N(C(C)C(=O)NOCc2ccccc2)C1=O` (centres undefined) returned an IC50 in data set [1] of 20 to 160 µM. Moreover, in data set [2], the CC50 at 24 h came to 43.9 µM. In data set [7], the inhibition result was “inactive”. Also, the selectivity ratio in data set [6] was over 0.7. This compound returned an inhibition in data set [4] of 37.1%.

In turn, `CC(C(=O)NOCc1ccccc1)N1C(=O)S/C(=C\c2ccc(F)cc2)C1=O` (centres undefined) registered a half-maximal inhibitory concentration (IC50) in data set [1] of 20 to 160 µM. In addition, in data set [2], the 50% cytotoxic concentration (CC50) at 24 h was over 128 µM. The percent inhibition of intracellular bacterial growth at 10 µM in data set [3] stood at 25.1%. The compound also returned an inhibition in data set [4] of 95.8%.

The compound `CCCC/C=C1\SC(=O)N(CC(=O)NOCc2ccccc2)C1=O` yielded an IC50 in data set [1] of 20 to 160 µM. Further, the CC50 at 24 h in data set [2] was over 128 µM. The inhibition result in data set [7] is “inactive”. In addition, the inhibition in data set [4] came to 99.8%.

On to `C=CCONC(=O)C(C)N1C(=O)S/C(=C\c2ccc(C(F)(F)F)cc2)C1=O` (centres undefined), for which the half-inhibitory concentration (IC50) in data set [1] was 20 to 160 µM. Moreover, the CC50 at 24 h in data set [2] was over 128 µM. Further, the inhibition entry in data set [7] was “inactive”. Moreover, in data set [4], the inhibition was found to be 44.5%.

`O=C(CN1C(=O)S/C(=C\c2ccc(C(F)(F)F)cc2)C1=O)NOCc1ccccc1`: 38 µM corresponded to half-maximal inhibition in data set [1] (IC50). The 50% cytotoxic concentration (CC50) at 24 h in data set [2] is over 128 µM. The inhibition in vivo at 100 µM in data set [8] was 70.4%. For the same compound, the percent inhibition of intracellular bacterial growth at 10 µM in data set [3] was determined as 48.8%. Moreover, the inhibition in data set [4] is 64.9%.

In turn, `C=CCONC(=O)CN1C(=O)S/C(=C\c2ccc(C(F)(F)F)cc2)C1=O` returned a 50% inhibitory concentration (IC50) in data set [1] of 20 to 160 µM. Moreover, the CC50 at 24 h in data set [2] was over 128 µM. In addition, in data set [7], the inhibition result is “inactive”. For the same compound, the inhibition in data set [4] is 87.2%.

In turn, `CC(C(=O)NOCc1ccccc1)N1C(=O)S/C(=C\c2ccccc2)C1=O` (centres undefined) had an IC50 in data set [1] of 20 to 160 µM. In addition, in data set [2], the CC50 at 24 h is over 128 µM. Further, in data set [3], the percent inhibition of intracellular bacterial growth at 10 µM was 46.9%. This compound displayed an inhibition in data set [4] of 93.3%.
